{
  "source": "ChEMBL document CHEMBL1649147",
  "about": "“Antistaphylococcal activity of dihydrophthalazine antifolates, a family of novel antibacterial drugs” (2009)",
  "key": {"Staphylococcus aureus [1]": {"test_system": "Staphylococcus aureus", "assay": "Antibacterial activity against Tmp-resistant Staphylococcus aureus by agar dilution method", "format": "functional", "how_it_was_run": "(§1)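 MICs by agar dilution on Mueller-Hinton agar following CLSI guidelines. S. aureus ATCC 29213 and E. faecalis ATCC 29212 were run as quality controls with each set, and test-strain MICs were kept only if control MICs fell within acceptable ranges.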"}, "Staphylococcus aureus [2]": {"test_system": "Staphylococcus aureus", "assay": "Antibacterial activity against methicillin-resistant Staphylococcus aureus 507 by broth macrodilution method", "format": "functional"}, "Staphylococcus aureus [3]": {"test_system": "Staphylococcus aureus", "assay": "Antibacterial activity against methicillin-resistant Staphylococcus aureus by agar dilution method", "format": "functional", "how_it_was_run": "(§2)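 Agar dilution on Mueller-Hinton agar per CLSI guidelines. S. aureus ATCC 29213 and E. faecalis ATCC 29212 were run with each set, and test MICs were accepted only when the control strains fell within acceptable ranges.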"}, "Staphylococcus aureus [4]": {"test_system": "Staphylococcus aureus", "assay": "microbe, parasite or virus in culture", "settings": "ATCC43300"}, "[5]": {"test_system": "Staphylococcus epidermidis", "assay": "Antibacterial activity against methicillin-resistant coagulase-negative Staphylococcus epidermidis 197 by broth macrodilution method", "format": "functional"}, "Staphylococcus aureus [6]": {"test_system": "Staphylococcus aureus", "assay": "Antibacterial activity against Tmp-susceptible coagulase-negative Staphylococcus aureus by agar dilution method", "format": "functional", "how_it_was_run": "as §1"}, "[7]": {"test_system": "Staphylococcus epidermidis", "assay": "Antibacterial activity against methicillin-resistant coagulase-negative Staphylococcus epidermidis 345 by broth macrodilution method", "format": "functional"}, "[8]": {"test_system": "Staphylococcus epidermidis", "assay": "Antibacterial activity against methicillin-resistant, Linezolid non-susceptible coagulase-negative Staphylococcus epidermidis 345 by agar dilution method", "format": "functional"}, "[9]": {"test_system": "coagulase-negative staphylococci", "assay": "Antibacterial activity against methicillin-resistant coagulase-negative staphylococci by agar dilution method"}, "Staphylococcus aureus [10]": {"test_system": "Staphylococcus aureus", "assay": "Antibacterial activity against methicillin-resistant and vancomycin-resistant Staphylococcus aureus VRS1 by agar dilution method", "format": "functional", "how_it_was_run": "as §2"}, "[11]": {"test_system": "Staphylococcus epidermidis", "assay": "Antibacterial activity against methicillin-resistant coagulase-negative Staphylococcus epidermidis 074 by broth macrodilution method", "format": "functional"}, "Staphylococcus aureus [12]": {"test_system": "Staphylococcus aureus", "assay": "Antibacterial activity against methicillin-resistant Staphylococcus aureus ATCC 43300 by broth macrodilution method", "format": "functional", "settings": "ATCC43300"}, "Staphylococcus aureus [13]": {"test_system": "Staphylococcus aureus", "assay": "Antibacterial activity against Tmp-susceptible Staphylococcus aureus by agar dilution method", "format": "functional", "how_it_was_run": "as §1"}, "[14]": {"test_system": "Staphylococcus epidermidis", "assay": "Antibacterial activity against methicillin-susceptible coagulase-negative Staphylococcus epidermidis 057 by broth macrodilution method", "format": "functional"}, "[15]": {"test_system": "coagulase-negative staphylococci", "assay": "Antibacterial activity against methicillin-susceptible coagulase-negative staphylococci by agar dilution method"}, "Staphylococcus aureus [16]": {"test_system": "Staphylococcus aureus", "assay": "Antibacterial activity against vancomycin-resistant Staphylococcus aureus VRS1 by broth macrodilution method", "format": "functional", "how_it_was_run": "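Michigan VRSA strain, one of 12 staphylococci later used in time-kill studies. MIC was determined by broth macrodilution and reported in μg/ml.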"}, "[17]": {"test_system": "Staphylococcus epidermidis", "assay": "Antibacterial activity against methicillin-susceptible coagulase-negative Staphylococcus epidermidis 051 by broth macrodilution method", "format": "functional"}, "[18]": {"test_system": "coagulase-negative staphylococci", "assay": "Antibacterial activity against Tmp-resistant coagulase-negative staphylococci by agar dilution method"}, "Staphylococcus aureus [19]": {"test_system": "Staphylococcus aureus", "assay": "microbe, parasite or virus in culture", "settings": "505"}, "Staphylococcus aureus [20]": {"test_system": "Staphylococcus aureus", "assay": "microbe, parasite or virus in culture", "settings": "ATCC29213"}, "[21]": {"test_system": "Staphylococcus epidermidis", "assay": "Antibacterial activity against methicillin-resistant coagulase-negative Staphylococcus epidermidis 197 after 50 passages by agar dilution method", "format": "functional", "how_it_was_run": "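Daily serial passage for up to 50 days at 35°C for 24 h in 1 ml MHB. Each transfer used 10 µl from the tube nearest the MIC (1–2 dilutions below) with the same turbidity as the drug-free control. MICs were measured by agar dilution, with changes given as log2 steps.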"}, "Staphylococcus aureus [22]": {"test_system": "Staphylococcus aureus", "assay": "Antibacterial activity against methicillin-resistant Staphylococcus aureus 145 by broth macrodilution method", "format": "functional"}, "Staphylococcus aureus [23]": {"test_system": "Staphylococcus aureus", "assay": "Antibacterial activity against methicillin-susceptible Staphylococcus aureus by agar dilution method", "format": "functional", "how_it_was_run": "as §2"}, "Staphylococcus aureus [24]": {"test_system": "Staphylococcus aureus", "assay": "Antibacterial activity against methicillin-susceptible Staphylococcus aureus 505 by broth macrodilution method", "format": "functional"}, "[25]": {"test_system": "Staphylococcus epidermidis", "assay": "Antibacterial activity against methicillin-resistant coagulase-negative Staphylococcus epidermidis 225 by broth macrodilution method", "format": "functional"}, "Staphylococcus aureus [26]": {"test_system": "Staphylococcus aureus", "assay": "Antibacterial activity against methicillin-susceptible, vancomycin-intermediate Staphylococcus aureus 505 by broth macrodilution method", "format": "functional"}, "Staphylococcus aureus [27]": {"test_system": "Staphylococcus aureus", "assay": "Antibacterial activity against methicillin-susceptible Staphylococcus aureus ATCC 29213 by broth macrodilution method", "format": "functional", "settings": "ATCC29213"}, "[28]": {"test_system": "coagulase-negative staphylococci", "assay": "Antibacterial activity against Tmp-susceptible coagulase-negative staphylococci by agar dilution method"}, "[29]": {"test_system": "Staphylococcus epidermidis", "assay": "Antibacterial activity against methicillin-resistant, vancomycin-intermediate coagulase-negative Staphylococcus epidermidis 225 by agar dilution method", "format": "functional", "how_it_was_run": "as §2"}},
  "data": [
    {"smiles": "COc1cc(Cc2cnc(N)nc2N)cc(OC)c1OC", "note": "[TRIMETHOPRIM]", "values": [
      {"measurement": "MIC", "setting": "Staphylococcus aureus [1]", "result": 32, "unit": "µg/mL"},
      {"measurement": "MIC50", "setting": "Staphylococcus aureus [1]", "result": "> 128", "unit": "µg/mL"},
      {"measurement": "MIC", "setting": "Staphylococcus aureus [2]", "result": 128, "unit": "µg/mL"},
      {"measurement": "MIC", "setting": "Staphylococcus aureus [3]", "result": "≤ 0.008", "unit": "µg/mL"},
      {"measurement": "MIC50", "setting": "Staphylococcus aureus [3]", "result": 0.5, "unit": "µg/mL"},
      {"measurement": "MIC", "setting": "Staphylococcus aureus [4]", "result": "> 128", "unit": "µg/mL"},
      {"measurement": "MIC", "setting": "[5]", "result": 0.5, "unit": "µg/mL"},
      {"measurement": "MIC", "setting": "Staphylococcus aureus [6]", "result": 0.03, "unit": "µg/mL"},
      {"measurement": "MIC", "setting": "[7]", "result": "> 128", "unit": "µg/mL"},
      {"measurement": "MIC", "setting": "[8]", "result": "> 128", "unit": "µg/mL"},
      {"measurement": "MIC50", "setting": "[9]", "result": 128, "unit": "µg/mL"},
      {"measurement": "MIC", "setting": "Staphylococcus aureus [10]", "result": "> 128", "unit": "µg/mL"},
      {"measurement": "MIC", "setting": "[11]", "result": 4, "unit": "µg/mL"},
      {"measurement": "MIC", "setting": "Staphylococcus aureus [12]", "result": 1, "unit": "µg/mL"},
      {"measurement": "MIC50", "setting": "Staphylococcus aureus [13]", "result": 0.5, "unit": "µg/mL"},
      {"measurement": "MIC90", "setting": "Staphylococcus aureus [13]", "result": 0.5, "unit": "µg/mL"},
      {"measurement": "MIC", "setting": "[14]", "result": 128, "unit": "µg/mL"},
      {"measurement": "MIC90", "setting": "[15]", "result": 64, "unit": "µg/mL"},
      {"measurement": "MIC", "setting": "Staphylococcus aureus [16]", "result": "> 128", "unit": "µg/mL"},
      {"measurement": "MIC", "setting": "[17]", "result": 128, "unit": "µg/mL"},
      {"measurement": "MIC50", "setting": "[18]", "result": "> 128", "unit": "µg/mL"},
      {"measurement": "MIC", "setting": "Staphylococcus aureus [19]", "result": "> 128", "unit": "µg/mL"},
      {"measurement": "MIC", "setting": "Staphylococcus aureus [20]", "result": "> 128", "unit": "µg/mL"},
      {"measurement": "MIC", "setting": "[21]", "result": 64, "unit": "µg/mL"},
      {"measurement": "MIC", "setting": "Staphylococcus aureus [22]", "result": "> 128", "unit": "µg/mL"},
      {"measurement": "MIC50", "setting": "Staphylococcus aureus [23]", "result": 0.5, "unit": "µg/mL"},
      {"measurement": "MIC90", "setting": "Staphylococcus aureus [23]", "result": "> 128", "unit": "µg/mL"},
      {"measurement": "MIC", "setting": "Staphylococcus aureus [24]", "result": 1, "unit": "µg/mL"},
      {"measurement": "MIC", "setting": "[25]", "result": "> 128", "unit": "µg/mL"},
      {"measurement": "MIC", "setting": "Staphylococcus aureus [26]", "result": 1, "unit": "µg/mL"},
      {"measurement": "MIC", "setting": "Staphylococcus aureus [27]", "result": 1, "unit": "µg/mL"},
      {"measurement": "MIC50", "setting": "[28]", "result": 0.25, "unit": "µg/mL"},
      {"measurement": "MIC90", "setting": "[28]", "result": 2, "unit": "µg/mL"},
      {"measurement": "MIC", "setting": "[29]", "result": "> 128", "unit": "µg/mL"}
    ]}
  ]
}
